ChEMBL document CHEMBL4706580, “4-Amino-1,2,4-triazole-3-thione-derived Schiff bases as metallo-β-lactamase inhibitors” (Eur J Med Chem, 2020)
Active and inactive are the calls of the source. No cut-off for these calls is given here.

How the values were obtained:
[1] = Inhibition of beta-lactamase NDM1 (unknown origin) expressed in Escherichia coli BL21(DE3) using cefotaxime/nitrocefin as substrate by measuring substrate hydrolysis at 200 uM by spectrophotometric analysis
[2] = Inhibition of beta-lactamase VIM2 (unknown origin) expressed in Escherichia coli BL21(DE3) using imipenem as substrate by measuring substrate hydrolysis at 100 uM by spectrophotometric analysis
Outline: (§1)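 Purified enzyme (overproduced in E. coli BL21(DE3), pET-9a; ion-exchange and gel filtration), 1-70 nM final. Reporter substrate 150 μM imipenem, read at 300 nm, 30 °C, 50 mM HEPES pH 7.5. Single-point screen at 100 or 200 μM; Ki from v0/vi vs [I] (0.5–1,000 μM final) assuming competitive inhibition, or Dixon plot. Triplicate.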

[3] = Inhibition of beta-lactamase VIM4 (unknown origin) expressed in Escherichia coli BL21(DE3) using imipenem as substrate by measuring substrate hydrolysis by spectrophotometric analysis; outline: as §1
[4] = Inhibition of beta-lactamase VIM2 (unknown origin) expressed in Escherichia coli BL21(DE3) using imipenem as substrate by measuring substrate hydrolysis at 200 uM by spectrophotometric analysis; outline: as §1
[5] = Inhibition of beta-lactamase IMP-1 (unknown origin) expressed in Escherichia coli BL21(DE3) using imipenem as substrate by measuring substrate hydrolysis at 100 uM by spectrophotometric analysis; outline: as §1
[6] = Inhibition of beta-lactamase IMP-1 (unknown origin) expressed in Escherichia coli BL21(DE3) using imipenem as substrate by measuring substrate hydrolysis at 200 uM by spectrophotometric analysis; outline: as §1
[7] = Inhibition of beta-lactamase L1 (unknown origin) expressed in Escherichia coli BL21(DE3) using nitrocefin as substrate by measuring substrate hydrolysis preincubated for 30 mins by spectrophotometric analysis
Outline: (§2)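 Enzyme 0.2–0.8 nM in 25 mM HEPES pH 7.5 with 50 μM ZnCl2 final, pre-incubated 30 min at 21 °C with inhibitor (100 μM screen). Nitrocefin 100 μM final, read at 482 nm, 30 °C. Residual activity vs three uninhibited samples; Ki (1–100 μM inhibitor) from Hanes linearization, competitive model. Triplicate.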

[8] = Inhibition of beta-lactamase NDM1 (unknown origin) expressed in Escherichia coli BL21(DE3) using cefotaxime/nitrocefin as substrate by measuring substrate hydrolysis at 100 uM by spectrophotometric analysis
[9] = Inhibition of beta-lactamase VIM4 (unknown origin) expressed in Escherichia coli BL21(DE3) using imipenem as substrate by measuring substrate hydrolysis at 100 uM by spectrophotometric analysis; outline: as §1
[10] = Inhibition of beta-lactamase L1 (unknown origin) expressed in Escherichia coli BL21(DE3) using nitrocefin as substrate by measuring substrate hydrolysis at 100 uM preincubated for 30 mins by spectrophotometric analysis; outline: as §2
[11] = Inhibition of beta-lactamase L1 (unknown origin) expressed in Escherichia coli BL21(DE3) using nitrocefin as substrate by measuring substrate hydrolysis at 200 uM preincubated for 30 mins by spectrophotometric analysis
[12] = Inhibition of beta-lactamase CphA (unknown origin) expressed in Escherichia coli BL21(DE3) using imipenem as substrate by measuring substrate hydrolysis at 100 uM by spectrophotometric analysis
Outline: (§3)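 Enzyme 0.2–0.8 nM in 15 mM cacodylate pH 6.5, no added zinc, pre-incubated 30 min at 21 °C with inhibitor (100 μM screen). Imipenem substrate added from 10 mM stock; hydrolysis at 300 nm, 30 °C. Residual activity vs three uninhibited samples; Ki (1–100 μM inhibitor) by Hanes linearization, competitive model. Triplicate.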

[13] = Inhibition of beta-lactamase NDM1 (unknown origin) expressed in Escherichia coli BL21(DE3) using cefotaxime/nitrocefin as substrate by measuring substrate hydrolysis by spectrophotometric analysis
Outline: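 His-tagged enzyme from E. coli BL21(DE3) pET-15b, affinity-purified, 1-70 nM final. Reporter substrate 120 μM cefotaxime (260 nm) or 100 μM nitrocefin (482 nm), 30 °C, 50 mM HEPES pH 7.5. Inhibitor 0.5–1,000 μM final; competitive Ki from v0/vi vs [I] slope or Dixon plot. Triplicate.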

[14] = Inhibition of beta-lactamase VIM2 (unknown origin) expressed in Escherichia coli BL21(DE3) using imipenem as substrate by measuring substrate hydrolysis by spectrophotometric analysis; outline: as §1
[15] = Inhibition of beta-lactamase CphA (unknown origin) expressed in Escherichia coli BL21(DE3) using imipenem as substrate by measuring substrate hydrolysis by spectrophotometric analysis; outline: as §3
[16] = Inhibition of beta-lactamase VIM-2 (unknown origin) expressed in Escherichia coli LZ2310 assessed as potentiation of cefoxitin antibacterial activity by measuring cefoxitin induced diameter of inhibition zone at 40 uM incubated for 18 hrs by disk diffusion method (reference value: 14 mm)
Outline: (§4)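 Efflux-deficient E. coli LZ2310 (NorE, MdfA, AcrA knocked out) carrying pLB-II with the cloned MBL gene. Mueller-Hinton, CLSI disk diffusion; antibiotic disks (30 µg cefoxitin for VIM-2, 10 µg ampicillin for VIM-4, 30 µg ceftazidime for NDM-1/IMP-1) loaded with inhibitor in DMSO (≤15 µL). Zone diameter after 18 h, 35 ± 1 °C; DMSO and 220 µg EDTA controls. Triplicate.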

[17] = Inhibition of beta-lactamase VIM-4 (unknown origin) expressed in Escherichia coli LZ2310 assessed as potentiation of ampicillin antibacterial activity by measuring ampicillin induced diameter of inhibition zone at 40 uM incubated for 18 hrs by disk diffusion method (reference value: 6 mm); outline: as §4

## O=C(O)c1ccccc1/C=N/n1c(-c2ccc3ccccc3c2O)n[nH]c1=S
[1]
  inhibition: 60%
[2]
  inhibition: inactive
[3]
  Ki: 2 µM
[4]
  inhibition: inactive
[5]
  inhibition: inactive
[6]
  inhibition: inactive
[7]
  Ki: 0.5 µM

## Oc1ccc(/C=N/n2c(-c3ccc4ccccc4c3)n[nH]c2=S)c(O)c1
[1]
  inhibition: inactive
[8]
  inhibition: inactive
[9]
  inhibition: 55%
[5]
  inhibition: inactive
[6]
  inhibition: inactive
[10]
  inhibition: inactive
[11]
  inhibition: inactive

## Oc1ccc(/C=N/n2c(-c3cccc(Cl)c3)n[nH]c2=S)c(O)c1
[1]
  inhibition: 50%
[3]
  Ki: 3 µM
[12]
  inhibition: 35%
[5]
  inhibition: 66%
[10]
  inhibition: 30%

## O=C(O)c1ccccc1/C=N/n1c(-c2cccc3ccccc23)n[nH]c1=S
[13]
  Ki: 76 µM
[9]
  inhibition: 53%
[12]
  inhibition: 56%
[5]
  inhibition: 35%
[14]
  Ki: 14.5 µM
[7]
  Ki: 1.1 µM

## O=C(O)c1ccccc1/C=N/n1c(-c2cccc(Br)c2)n[nH]c1=S
[1]
  inhibition: inactive
[2]
  inhibition: 35%
[8]
  inhibition: inactive
[3]
  Ki: 2 µM
[5]
  inhibition: inactive
[6]
  inhibition: inactive
[7]
  Ki: 3 µM

## Cc1ccccc1-c1n[nH]c(=S)n1/N=C/c1ccccc1
[8]
  inhibition: 32%
[3]
  Ki: 20 µM
[5]
  inhibition: 34%
[14]
  Ki: 20 µM
[10]
  inhibition: inactive
[15]
  Ki: 70 µM
[11]
  inhibition: inactive

## Oc1ccc(/C=N/n2c(C(c3ccccc3)c3ccccc3)n[nH]c2=S)c(O)c1
[1]
  inhibition: inactive
[2]
  inhibition: inactive
[8]
  inhibition: inactive
[9]
  inhibition: 50%
[4]
  inhibition: inactive
[5]
  inhibition: inactive
[6]
  inhibition: inactive
[10]
  inhibition: inactive
[11]
  inhibition: inactive

## Cc1ccccc1-c1n[nH]c(=S)n1/N=C/c1cc(O)ccc1[N+](=O)[O-]
[1]
  inhibition: inactive
[2]
  inhibition: inactive
[8]
  inhibition: inactive
[9]
  inhibition: 32%
[4]
  inhibition: inactive
[5]
  inhibition: 47%
[15]
  Ki: 9 µM
[7]
  Ki: 16 µM

## Oc1ccc(/C=N/n2c(CCc3ccccc3)n[nH]c2=S)c(O)c1
[16]
  inhibition zone (IZ): 14 mm
[13]
  Ki: 168 µM
[9]
  inhibition: 54%
[5]
  inhibition: 45%
[14]
  Ki: 9 µM
[10]
  inhibition: 51%
[15]
  Ki: 6 µM

## Cc1ccccc1-c1n[nH]c(=S)n1/N=C/c1ccc([N+](=O)[O-])cc1
[1]
  inhibition: inactive
[2]
  inhibition: inactive
[8]
  inhibition: inactive
[3]
  Ki: 1.4 µM
[17]
  inhibition zone (IZ): 6 mm
[12]
  inhibition: 59%
[4]
  inhibition: inactive
[5]
  inhibition: 43%
[10]
  inhibition: 56%

## S=c1[nH]nc(-c2ccccc2-c2ccccc2)n1/N=C/c1ccc(OCc2ccccc2)cc1
[2]
  inhibition: inactive
[8]
  inhibition: 45%
[4]
  inhibition: inactive
[5]
  inhibition: inactive
[6]
  inhibition: inactive
[10]
  inhibition: inactive
[11]
  inhibition: inactive

## Oc1ccc(/C=N/n2c(Cc3ccc4ccccc4c3)n[nH]c2=S)c(O)c1
[1]
  inhibition: inactive
[2]
  inhibition: inactive
[8]
  inhibition: inactive
[9]
  inhibition: 30%
[4]
  inhibition: inactive
[5]
  inhibition: 64%
[10]
  inhibition: inactive
[11]
  inhibition: inactive

## Oc1ccc(/C=N/n2c(-c3ccccc3)n[nH]c2=S)c(O)c1
[16]
  inhibition zone (IZ): 14 mm
[3]
  Ki: 1.7 µM
[17]
  inhibition zone (IZ): 6 mm
[5]
  inhibition: 54%
[10]
  inhibition: 46%
[15]
  Ki: 26 µM

## Oc1ccc(/C=N/n2c(-c3cc(Cl)cc(Cl)c3)n[nH]c2=S)c(O)c1
[16]
  inhibition zone (IZ): 14 mm
[8]
  inhibition: 50%
[3]
  Ki: 4 µM
[5]
  inhibition: 55%
[14]
  Ki: 3.8 µM
[10]
  inhibition: 40%

## Oc1ccc(/C=N/n2c(-c3cc4ccccc4[nH]3)n[nH]c2=S)c(O)c1
[1]
  inhibition: inactive
[2]
  inhibition: inactive
[8]
  inhibition: inactive
[9]
  inhibition: 55%
[4]
  inhibition: inactive
[5]
  inhibition: inactive
[6]
  inhibition: inactive
[10]
  inhibition: inactive
[11]
  inhibition: inactive

## Cc1ccccc1-c1n[nH]c(=S)n1/N=C/c1ccc(O)cc1
[1]
  inhibition: inactive
[2]
  inhibition: inactive
[8]
  inhibition: inactive
[3]
  Ki: 1.3 µM
[12]
  inhibition: 35%
[4]
  inhibition: inactive
[5]
  inhibition: 37%
[10]
  inhibition: 43%

## O=C(O)c1ccccc1/C=N/n1c(-c2cccc(F)c2)n[nH]c1=S
[2]
  inhibition: inactive
[9]
  inhibition: 51%
[4]
  inhibition: inactive
[5]
  inhibition: inactive
[6]
  inhibition: inactive
[10]
  inhibition: 40%

## O=C(O)c1cccc(-c2cccc(/C=N/n3c(-c4ccc5ccccc5c4)n[nH]c3=S)c2)c1
[1]
  inhibition: 50%
[2]
  inhibition: 30%
[3]
  Ki: 2.8 µM
[5]
  inhibition: inactive
[6]
  inhibition: inactive
[10]
  inhibition: 45%

## O=C(O)c1ccccc1/C=N/n1c(-c2ccccc2-c2ccccc2)n[nH]c1=S
[2]
  inhibition: inactive
[8]
  inhibition: 32%
[9]
  inhibition: 49%
[4]
  inhibition: inactive
[5]
  inhibition: inactive
[6]
  inhibition: inactive
[10]
  inhibition: inactive
[11]
  inhibition: inactive

## O=C(O)c1ccccc1/C=N/n1c(Cc2ccccc2)n[nH]c1=S
[16]
  inhibition zone (IZ): 14 mm
[1]
  inhibition: 60%
[9]
  inhibition: 57%
[12]
  inhibition: 51%
[5]
  inhibition: 48%
[14]
  Ki: 3.2 µM
[10]
  inhibition: 59%

## Oc1ccc(/C=N/n2c(-c3cccc(-c4ccccc4)c3)n[nH]c2=S)c(O)c1
[2]
  inhibition: 45%
[8]
  inhibition: 65%
[9]
  inhibition: 65%
[5]
  inhibition: inactive
[6]
  inhibition: inactive
[10]
  inhibition: inactive
[11]
  inhibition: inactive

## Oc1ccc(/C=N/n2c(-c3cc(O)ccc3O)n[nH]c2=S)c(O)c1
[1]
  inhibition: inactive
[2]
  inhibition: inactive
[8]
  inhibition: inactive
[3]
  Ki: 3 µM
[4]
  inhibition: inactive
[5]
  inhibition: 50%
[15]
  Ki: 5 µM
[7]
  Ki: 15 µM

## Cc1ccccc1-c1n[nH]c(=S)n1/N=C/c1ccccc1C#N
[1]
  inhibition: 60%
[2]
  inhibition: inactive
[3]
  Ki: 6.5 µM
[4]
  inhibition: inactive
[6]
  inhibition: 50%
[10]
  inhibition: inactive
[11]
  inhibition: inactive
